Test results taken from ChEMBL document CHEMBL1153422, “N6-Cycloalkyl- and N6-bicycloalkyl-C5'(C2')-modified adenosine derivatives as high-affinity and selective agonists at the human A1 adenosine receptor with antinociceptive effects in mice” (J Med Chem, 2009).
Active and inactive are the calls of the source. No cut-off for these calls is given here.

What was measured:
[1] = target: T1, Adenosine receptor A3 (Homo sapiens) (UniProt P0DMS8); experiment: Antagonist activity at human recombinant adenosine A3 receptor expressed in CHO cells assessed as inhibition of forskolin-stimulated adenylyl cyclase activity; type: functional, cell-based
T1 sequence (whole entry): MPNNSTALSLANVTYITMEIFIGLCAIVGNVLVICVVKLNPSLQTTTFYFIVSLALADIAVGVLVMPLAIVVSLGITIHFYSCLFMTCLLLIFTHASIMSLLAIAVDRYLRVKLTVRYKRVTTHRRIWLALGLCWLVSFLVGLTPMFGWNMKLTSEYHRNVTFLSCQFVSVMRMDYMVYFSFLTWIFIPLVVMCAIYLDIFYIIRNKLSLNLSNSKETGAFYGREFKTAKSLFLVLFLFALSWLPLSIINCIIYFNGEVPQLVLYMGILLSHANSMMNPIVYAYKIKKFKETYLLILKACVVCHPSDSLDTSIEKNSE

Adenosine receptor A2b = target: T2, Adenosine receptor A2b (Homo sapiens, UniProt P29275); experiment: Agonist activity at human adenosine A2B receptor expressed in CHO cells assessed as inhibition of NECA-stimulated adenylyl cyclase activity; type: functional, cell-based
T2 sequence (P29275 whole entry): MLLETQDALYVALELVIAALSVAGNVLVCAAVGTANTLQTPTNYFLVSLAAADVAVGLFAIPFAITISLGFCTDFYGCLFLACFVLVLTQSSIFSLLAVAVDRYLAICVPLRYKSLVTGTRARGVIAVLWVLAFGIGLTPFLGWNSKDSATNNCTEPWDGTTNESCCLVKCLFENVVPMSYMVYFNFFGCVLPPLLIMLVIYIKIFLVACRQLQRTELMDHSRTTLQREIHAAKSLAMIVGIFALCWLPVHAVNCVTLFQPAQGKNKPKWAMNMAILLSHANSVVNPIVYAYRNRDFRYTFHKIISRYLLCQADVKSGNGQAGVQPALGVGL
Outline: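 Membranes from CHO cells stably expressing human A2B receptor; inhibition of NECA-stimulated adenylyl cyclase activity measured, IC50 converted to Ki; curves fitted by nonlinear regression.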

Adenosine receptor A1 = target: T3, Adenosine receptor A1 (Homo sapiens, UniProt P30542); experiment: Displacement of [3H]CCPA from human recombinant adenosine A1 receptor expressed in CHO cells; type: cell-based
T3 sequence (P30542 whole entry): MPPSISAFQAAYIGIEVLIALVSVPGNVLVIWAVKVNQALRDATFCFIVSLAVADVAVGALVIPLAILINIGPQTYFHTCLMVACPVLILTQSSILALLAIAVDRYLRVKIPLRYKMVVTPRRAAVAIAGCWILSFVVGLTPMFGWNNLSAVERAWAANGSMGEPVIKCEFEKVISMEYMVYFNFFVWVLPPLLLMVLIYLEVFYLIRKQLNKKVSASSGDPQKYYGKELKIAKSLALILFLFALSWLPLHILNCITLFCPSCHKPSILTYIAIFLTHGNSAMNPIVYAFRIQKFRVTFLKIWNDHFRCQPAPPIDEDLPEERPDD

Homo sapiens = organism: Homo sapiens; experiment: Selectivity of Ki for human recombinant adenosine A2A receptor to Ki for human recombinant adenosine A1 receptor
Outline: (§1)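 Competition binding on membranes from CHO cells stably transfected with individual human adenosine receptor subtypes; radioligands 1 nM [3H]CCPA (A1), 30 nM [3H]NECA (A2A), 1 nM [3H]HEMADO (A3); Ki from nonlinear curve fitting; selectivity as Ki ratio.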

Adenosine receptor A2a = Adenosine receptor A2a (Homo sapiens, UniProt P29274); experiment: Displacement of [3H]NECA from human recombinant adenosine A2A receptor expressed in CHO cells; type: cell-based; outline: as §1
Adenosine receptor A2a, sequence (P29274 whole entry): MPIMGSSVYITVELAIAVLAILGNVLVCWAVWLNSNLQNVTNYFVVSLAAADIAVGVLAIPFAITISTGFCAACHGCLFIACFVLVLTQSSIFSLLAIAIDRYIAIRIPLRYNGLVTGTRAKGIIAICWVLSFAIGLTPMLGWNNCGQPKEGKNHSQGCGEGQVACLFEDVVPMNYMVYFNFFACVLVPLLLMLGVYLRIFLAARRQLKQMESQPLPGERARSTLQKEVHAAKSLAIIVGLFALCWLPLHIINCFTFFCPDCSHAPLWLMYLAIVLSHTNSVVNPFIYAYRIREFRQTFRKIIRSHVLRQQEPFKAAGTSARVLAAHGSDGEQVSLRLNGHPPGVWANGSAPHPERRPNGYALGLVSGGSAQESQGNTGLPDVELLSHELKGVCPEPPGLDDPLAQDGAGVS

[2] = target: T4, Adenosine receptor A1 (Homo sapiens) (UniProt P30542); experiment: Agonist activity human recombinant adenosine A1 receptor expressed in CHO cells assessed as inhibition of forskolin-stimulated adenylyl cyclase activity; type: functional, cell-based
T4 sequence (whole entry): T3 sequence (P30542 whole entry)
Outline: (§2)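 CHO cells stably transfected with human receptor (A1 or A3); cyclase activity stimulated by 10 µM forskolin taken as 100%; percentage activity remaining after agonist-mediated inhibition reported; means ± SEM of three independent experiments.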

[3] = target: Adenosine receptors; A1 & A3 (Homo sapiens) (UniProt P30542+P0DMS8); experiment: Selectivity of Ki for human recombinant adenosine A3 receptor to Ki for human recombinant adenosine A1 receptor; outline: as §1
Adenosine receptor A3 = target: T5, Adenosine receptor A3 (Homo sapiens, UniProt P0DMS8); experiment: Displacement of [3H]HEMADO from human recombinant adenosine A3 receptor expressed in CHO cells; type: cell-based; outline: as §1
T5 sequence (P0DMS8 whole entry): T1 sequence (whole entry)

Mus musculus [4] = experiment: Analgesic activity in mouse assessed as reduction of formalin-induced early nociceptive behavior at 2 mg/kg, ip administered 10 mins before formalin challenge measured every 5 mins for 60 mins in presence of adenosine A1 receptor antagonist DPCPX; type: functional, organism-based; parameters: dose 2 mg/kg
Outline: (§3)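 Mice, n = 8-10 per group, randomly assigned; drug or vehicle (0.9% NaCl) given i.p. 10 min before 1.25% formalin in saline (30 µL) into dorsal hind paw; DPCPX 3 mg/kg i.p. co-administered where stated. Lifting, licking, shaking, flinching timed every 5 min for 60 min; early phase 0-7 min, late 15-60 min; mean ± SEM.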

Mus musculus [5] = experiment: Analgesic activity in mouse assessed as reduction of formalin-induced late nociceptive behavior at 2 mg/kg, ip administered 10 mins before formalin challenge measured every 5 mins for 60 mins in presence of adenosine A1 receptor antagonist DPCPX; type: functional, organism-based; parameters: dose 2 mg/kg; outline: as §3
[6] = target: T1, Adenosine receptor A3 (Homo sapiens); experiment: Agonist activity human recombinant adenosine A3 receptor expressed in CHO cells assessed as inhibition of forskolin-stimulated adenylyl cyclase activity; type: functional, cell-based; outline: as §2
Mus musculus [7] = experiment: Analgesic activity in ip dosed mouse assessed as reduction of formalin-induced late nociceptive behavior administered 10 mins before formalin challenge measured every 5 mins for 60 mins; type: functional, organism-based; outline: as §3
[8] = Lipophilicity log P of the compound; type: physicochemical; conditions: octanol/water

| SMILES | Activity [1] | Ki (Adenosine receptor A2b) [nM] | Ki (Adenosine receptor A1) [nM] | Ratio Ki (Homo sapiens) | Ki (Adenosine receptor A2a) [nM] | Activity [2] | Ratio Ki [3] | Ki (Adenosine receptor A3) [nM] | Activity (Mus musculus [4]) | Activity (Mus musculus [5]) | Activity [6] | Activity (Mus musculus [7]) | logP [8] |
| --- | --- | --- | --- | --- | --- | --- | --- | --- | --- | --- | --- | --- | --- |
| O[C@@H]1[C@H](O)[C@@H](CCl)O[C@H]1n1cnc2c(NC3CCCC3)ncnc21 | Active | 3210 | 0.59 | 1470 | 837 | Active | 637 | 376 | – | – | – | – | – |
| O[C@@H]1[C@H](O)[C@@H](CCl)O[C@H]1n1cnc2c(NC3CCCC3)nc(Cl)nc21 | – | 4830 | 1.56 | 1380 | 2160 | Active | 267 | 417 | – | – | – | – | – |
| O[C@@H]1[C@H](O)[C@@H](CSc2ccccc2F)O[C@H]1n1cnc2c(NC3CCCC3)ncnc21 | – | > 10000 | 64.7 | 80 | 5170 | – | 5 | 296 | – | – | – | – | – |
| O[C@@H]1[C@H](O)[C@@H](CSc2ccccc2F)O[C@H]1n1cnc2c(NC3CCCC3)nc(Cl)nc21 | – | > 10000 | 258 | 8 | 2190 | – | 2 | 479 | – | – | – | – | – |
| C[C@@]1(O)[C@H](O)[C@@H](CCl)O[C@H]1n1cnc2c(NC3CCCC3)nc(Cl)nc21 | – | > 10000 | 12.8 | 1770 | 16200 | – | 237 | 3030 | – | – | – | – | – |
| C[C@@]1(O)[C@H](O)[C@@H](CSc2ccccc2F)O[C@H]1n1cnc2c(NC3CCCC3)nc(Cl)nc21 | – | > 10000 | 2150 | > 47 | > 100000 | – | 0.5 | 1150 | – | – | – | – | – |
| O[C@@H]1[C@H](O)[C@@H](CSc2ccccc2F)O[C@H]1n1cnc2c(NC3CCOC3)ncnc21 (some centres not stated) | – | > 10000 | 250 | 76 | 18900 | – | 3 | 746 | – | – | – | – | – |
| C[C@@]1(O)[C@H](O)[C@@H](CCl)O[C@H]1n1cnc2c(NC3CCCC3)ncnc21 | – | > 10000 | 28.4 | > 3520 | > 100000 | – | 237 | 6740 | – | – | – | – | – |
| C[C@@]1(O)[C@H](O)[C@@H](CSc2ccccc2F)O[C@H]1n1cnc2c(NC3CCCC3)ncnc21 | – | > 10000 | 1680 | > 60 | > 100000 | – | 0.9 | 1440 | – | – | – | – | – |
| CCCn1c(=O)c2[nH]c(C3CCCC3)nc2n(CCC)c1=O | – | – | – | – | – | – | – | – | inactive | inactive | – | – | – |
| OC[C@H]1O[C@@H](n2cnc3c(NC4CCCC4)ncnc32)[C@H](O)[C@@H]1O | – | – | – | – | – | – | – | – | – | – | Active | – | – |
| O[C@@H]1[C@H](O)[C@@H](CCl)O[C@H]1n1cnc2c(NC3CC4CCC3C4)ncnc21 (mixture of isomers) | Active | 2740 | – | – | 1340 | Active | – | 1290 | – | – | – | Dose-dependent effect | 1.04 |
| C[C@@]1(O)[C@H](O)[C@@H](CCl)O[C@H]1n1cnc2c(NC3CC4CCC3C4)ncnc21 (mixture of isomers) | – | > 10000 | 9.13 | 2630 | 24000 | – | 1270 | 11600 | – | – | – | – | – |
| C[C@@]1(O)[C@H](O)[C@@H](CSc2ccccc2F)O[C@H]1n1cnc2c(NC3CC4CCC3C4)ncnc21 (mixture of isomers) | – | > 10000 | 1060 | > 94 | > 100000 | – | 3 | 3480 | – | – | – | – | – |
| C[C@@]1(O)[C@H](O)[C@@H](CSc2ccccc2F)O[C@H]1n1cnc2c(NC3CC4CCC3C4)nc(Cl)nc21 (mixture of isomers) | – | > 10000 | 2970 | > 34 | > 100000 | – | 1.5 | 4350 | – | – | – | – | – |
| C[C@@]1(O)[C@H](O)[C@@H](CO)O[C@H]1n1cnc2c(NC3CC4CCC3C4)nc(Cl)nc21 (mixture of isomers) | – | > 10000 | 6.96 | 1700 | 11800 | – | 645 | 4490 | – | – | – | – | – |
| OC[C@H]1O[C@@H](n2cnc3c(NC4CC5CCC4C5)ncnc32)[C@H](O)[C@@H]1O (mixture of isomers) | – | 4930 | 0.54 | 2350 | 1270 | Active | 187 | 101 | – | – | Active | – | -0.14 |
| OC[C@H]1O[C@@H](n2cnc3c(NC4CC5CCC4C5)nc(Cl)nc32)[C@H](O)[C@@H]1O (mixture of isomers) | – | > 10000 | 0.71 | 1120 | 797 | Active | 182 | 129 | – | – | – | – | – |
| O[C@@H]1[C@H](O)[C@@H](CCl)O[C@H]1n1cnc2c(NC3CC4CCC3C4)nc(Cl)nc21 (mixture of isomers) | – | > 10000 | 1.61 | 1270 | 2050 | Active | 875 | 1410 | – | – | – | – | – |
| C[C@@]1(O)[C@H](O)[C@@H](CCl)O[C@H]1n1cnc2c(NC3CC4CCC3C4)nc(Cl)nc21 (mixture of isomers) | – | > 10000 | 9.16 | 3450 | 31600 | – | 644 | 5900 | – | – | – | – | – |
| C[C@@]1(O)[C@H](O)[C@@H](CO)O[C@H]1n1cnc2c(NC3CC4CCC3C4)ncnc21 (mixture of isomers) | – | > 10000 | 4.09 | 2150 | 8780 | Active | 616 | 2520 | – | – | – | – | – |
